A short description of data set [1]: Clearance in iv dosed Sprague-Dawley rat. It counts as ADME, organism-based. The conditions noted are these: in vivo. A digest of the protocol:
(§1)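 Male Sprague-Dawley rats with femoral vein, femoral artery and gastric catheters; noncrossover design, 2 rats per route; cassette dosing of up to five compounds. i.v. target 1 mg/kg in 5% DMSO/20% Cavitron (pH 4), infused over 30 min. Oral gastric bolus target 2 mg/kg in 5% DMSO/6% Cavitron (pH 4). Plasma sampled to 24 h and measured by HPLC−MS/MS. Noncompartmental analysis; F from dose-normalized AUC(0−∞) relative to mean i.v. AUC.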

The nature of data set [2]: MRT in iv dosed Sprague-Dawley rat. As to conditions: in vivo. It counts as ADME, organism-based. A digest of the protocol: as §1
A short description of data set [3]: Oral bioavailability in Sprague-Dawley rat. It counts as ADME, organism-based. The conditions noted are these: in vivo. A digest of the protocol: as §1
For data set [4], the target named is Transient receptor potential cation channel subfamily A member 1 (Homo sapiens, UniProt O75762). As to the kind of experiment: Inhibition of TRPA1 (unknown origin).
Sequence of Transient receptor potential cation channel subfamily A member 1 (O75762 whole entry): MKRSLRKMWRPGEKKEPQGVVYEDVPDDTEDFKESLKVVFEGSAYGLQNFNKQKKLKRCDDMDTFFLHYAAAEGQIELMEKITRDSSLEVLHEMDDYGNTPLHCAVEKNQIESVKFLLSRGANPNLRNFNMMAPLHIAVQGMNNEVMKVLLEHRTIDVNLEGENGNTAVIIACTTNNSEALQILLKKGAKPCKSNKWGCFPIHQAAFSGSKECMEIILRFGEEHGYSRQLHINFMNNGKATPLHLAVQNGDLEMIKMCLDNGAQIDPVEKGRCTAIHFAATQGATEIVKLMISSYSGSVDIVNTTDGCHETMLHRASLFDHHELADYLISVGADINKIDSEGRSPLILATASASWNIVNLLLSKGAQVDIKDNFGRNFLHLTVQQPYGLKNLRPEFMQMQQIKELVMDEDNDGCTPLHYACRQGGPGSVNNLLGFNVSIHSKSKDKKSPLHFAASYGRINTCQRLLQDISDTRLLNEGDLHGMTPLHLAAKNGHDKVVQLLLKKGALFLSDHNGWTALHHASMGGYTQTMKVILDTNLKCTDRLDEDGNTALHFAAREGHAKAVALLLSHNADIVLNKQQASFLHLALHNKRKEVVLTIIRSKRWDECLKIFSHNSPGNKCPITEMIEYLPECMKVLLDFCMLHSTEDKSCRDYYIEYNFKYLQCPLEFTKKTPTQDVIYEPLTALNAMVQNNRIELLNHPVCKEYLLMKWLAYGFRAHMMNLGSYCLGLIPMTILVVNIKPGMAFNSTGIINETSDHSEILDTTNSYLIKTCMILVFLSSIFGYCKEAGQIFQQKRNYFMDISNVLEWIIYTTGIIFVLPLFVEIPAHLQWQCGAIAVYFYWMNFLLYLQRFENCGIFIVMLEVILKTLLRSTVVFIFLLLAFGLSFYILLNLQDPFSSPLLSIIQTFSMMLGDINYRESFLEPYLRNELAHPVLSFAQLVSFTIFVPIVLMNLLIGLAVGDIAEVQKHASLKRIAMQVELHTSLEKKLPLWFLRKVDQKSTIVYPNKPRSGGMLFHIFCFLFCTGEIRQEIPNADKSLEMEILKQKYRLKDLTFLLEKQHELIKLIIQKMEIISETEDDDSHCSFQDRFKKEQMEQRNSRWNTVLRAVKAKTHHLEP
Data set [5] has as its target Transient receptor potential cation channel subfamily M member 4 (Homo sapiens, UniProt Q8TD43). In words: Inhibition of TRPM4 (unknown origin).
In data set [6] the target is T1, Short transient receptor potential channel 4 (Homo sapiens, UniProt Q9UBN4).
T1 sequence (Q9UBN4 whole entry): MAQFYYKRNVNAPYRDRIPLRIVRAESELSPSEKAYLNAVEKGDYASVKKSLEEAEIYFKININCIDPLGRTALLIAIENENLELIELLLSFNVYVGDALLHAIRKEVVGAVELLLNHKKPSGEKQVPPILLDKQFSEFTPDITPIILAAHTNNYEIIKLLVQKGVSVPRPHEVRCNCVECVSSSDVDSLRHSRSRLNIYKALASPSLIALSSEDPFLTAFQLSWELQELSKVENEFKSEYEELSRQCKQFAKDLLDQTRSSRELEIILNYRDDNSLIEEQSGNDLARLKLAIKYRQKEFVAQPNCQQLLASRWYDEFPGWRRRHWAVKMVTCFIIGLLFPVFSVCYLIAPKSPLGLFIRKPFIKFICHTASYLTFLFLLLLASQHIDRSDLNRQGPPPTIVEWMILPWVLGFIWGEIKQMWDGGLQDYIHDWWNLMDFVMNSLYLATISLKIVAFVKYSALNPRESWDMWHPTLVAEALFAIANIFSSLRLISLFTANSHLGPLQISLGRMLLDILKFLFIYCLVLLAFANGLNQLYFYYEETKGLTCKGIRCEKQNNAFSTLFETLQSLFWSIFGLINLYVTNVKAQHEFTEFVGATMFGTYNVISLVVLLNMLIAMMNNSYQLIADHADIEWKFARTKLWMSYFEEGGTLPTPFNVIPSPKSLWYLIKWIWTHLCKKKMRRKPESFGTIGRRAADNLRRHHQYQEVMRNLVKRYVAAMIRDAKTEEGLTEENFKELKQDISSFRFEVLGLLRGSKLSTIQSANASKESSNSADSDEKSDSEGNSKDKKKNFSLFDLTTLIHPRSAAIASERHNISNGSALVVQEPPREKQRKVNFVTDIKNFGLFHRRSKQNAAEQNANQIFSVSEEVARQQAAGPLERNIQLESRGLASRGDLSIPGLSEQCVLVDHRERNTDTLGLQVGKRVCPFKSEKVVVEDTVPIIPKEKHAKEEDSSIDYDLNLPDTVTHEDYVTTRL
In words: Inhibition of TRPC4 (unknown origin).

Data set [7] addresses T2, Short transient receptor potential channel 5 (Homo sapiens, UniProt Q9UL62).
T2 sequence (Q9UL62 whole entry): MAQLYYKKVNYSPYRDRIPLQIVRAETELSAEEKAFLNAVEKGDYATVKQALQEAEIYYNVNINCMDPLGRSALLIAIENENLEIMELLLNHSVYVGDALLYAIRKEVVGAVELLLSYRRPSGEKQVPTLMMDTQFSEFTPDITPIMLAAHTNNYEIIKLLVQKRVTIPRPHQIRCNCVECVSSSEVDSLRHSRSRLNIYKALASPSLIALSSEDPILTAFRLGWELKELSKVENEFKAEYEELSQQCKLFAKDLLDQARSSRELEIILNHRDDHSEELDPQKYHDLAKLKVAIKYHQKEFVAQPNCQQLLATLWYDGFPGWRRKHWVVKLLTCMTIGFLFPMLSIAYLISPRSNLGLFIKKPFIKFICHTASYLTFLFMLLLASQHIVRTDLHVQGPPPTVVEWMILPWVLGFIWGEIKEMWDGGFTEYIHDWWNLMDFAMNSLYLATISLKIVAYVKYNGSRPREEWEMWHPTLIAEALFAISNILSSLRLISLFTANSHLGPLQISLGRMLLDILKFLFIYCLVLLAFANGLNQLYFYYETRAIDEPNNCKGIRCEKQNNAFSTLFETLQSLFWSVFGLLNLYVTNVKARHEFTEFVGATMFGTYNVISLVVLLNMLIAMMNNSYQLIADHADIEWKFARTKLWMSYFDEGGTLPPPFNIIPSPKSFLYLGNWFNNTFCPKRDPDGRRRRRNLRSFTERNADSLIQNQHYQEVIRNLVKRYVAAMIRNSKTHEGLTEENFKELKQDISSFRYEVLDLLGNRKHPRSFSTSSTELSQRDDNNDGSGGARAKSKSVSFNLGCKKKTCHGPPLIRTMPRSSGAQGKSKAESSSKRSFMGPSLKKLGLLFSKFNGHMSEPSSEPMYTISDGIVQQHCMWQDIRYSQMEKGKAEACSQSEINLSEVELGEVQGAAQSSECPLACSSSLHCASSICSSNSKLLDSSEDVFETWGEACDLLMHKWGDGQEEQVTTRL
As to the kind of experiment: Inhibition of TRPC5 (unknown origin).

Data set [8] is described as follows: Lipophilicity, log D of the compound by chromatography. It counts as physicochemical.

A value given as a limit tells only on which side of the number the result lay.

In general, clearance refers to the rate of elimination divided by the concentration. Read a high clearance as a high capacity for elimination. In general, MRT refers to the average time that molecules of a dose stay in the body. A word on the bioavailability: it is dose-corrected exposure relative to a reference, in per cent. By IC50 is commonly meant the midpoint of a concentration-inhibition curve. The chromatographic logD is a lipophilicity value derived from retention on a column.

Sequence of Transient receptor potential cation channel subfamily M member 4 (Q8TD43 whole entry): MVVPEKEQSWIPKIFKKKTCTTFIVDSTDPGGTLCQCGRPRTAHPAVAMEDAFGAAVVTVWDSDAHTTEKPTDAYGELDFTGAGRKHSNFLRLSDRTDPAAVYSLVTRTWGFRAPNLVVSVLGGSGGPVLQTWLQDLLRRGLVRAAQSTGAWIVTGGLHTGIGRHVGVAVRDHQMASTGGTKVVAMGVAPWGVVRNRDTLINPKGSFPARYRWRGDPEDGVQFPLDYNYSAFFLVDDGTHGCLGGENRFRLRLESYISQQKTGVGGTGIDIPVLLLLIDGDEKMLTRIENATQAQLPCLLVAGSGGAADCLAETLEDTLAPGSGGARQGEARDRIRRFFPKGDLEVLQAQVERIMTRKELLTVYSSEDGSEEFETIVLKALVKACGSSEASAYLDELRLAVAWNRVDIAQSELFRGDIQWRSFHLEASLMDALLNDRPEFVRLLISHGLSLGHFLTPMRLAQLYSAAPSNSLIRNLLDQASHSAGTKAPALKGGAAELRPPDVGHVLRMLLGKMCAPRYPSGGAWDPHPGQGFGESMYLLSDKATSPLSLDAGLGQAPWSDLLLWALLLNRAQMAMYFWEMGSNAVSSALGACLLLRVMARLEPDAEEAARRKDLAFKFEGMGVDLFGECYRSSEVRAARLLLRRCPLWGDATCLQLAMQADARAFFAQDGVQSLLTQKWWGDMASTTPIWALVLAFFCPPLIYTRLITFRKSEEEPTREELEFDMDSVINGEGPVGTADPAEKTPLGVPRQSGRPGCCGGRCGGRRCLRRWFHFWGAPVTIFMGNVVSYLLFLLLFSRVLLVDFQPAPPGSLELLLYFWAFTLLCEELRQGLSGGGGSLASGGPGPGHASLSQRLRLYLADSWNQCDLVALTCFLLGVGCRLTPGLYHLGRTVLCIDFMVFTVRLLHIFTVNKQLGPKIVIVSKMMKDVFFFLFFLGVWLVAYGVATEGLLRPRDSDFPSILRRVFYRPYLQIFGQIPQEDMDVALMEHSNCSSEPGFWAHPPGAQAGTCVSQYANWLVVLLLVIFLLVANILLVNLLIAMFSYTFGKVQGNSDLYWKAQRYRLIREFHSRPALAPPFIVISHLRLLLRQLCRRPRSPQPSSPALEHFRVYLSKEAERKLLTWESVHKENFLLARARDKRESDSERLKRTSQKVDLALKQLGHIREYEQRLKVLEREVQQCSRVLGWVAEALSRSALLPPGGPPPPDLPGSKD

Take `N#Cc1ccc(O[C@H]2CN(S(=O)(=O)c3ccc(Cl)cc3Cl)C[C@@]2(O)CO)cc1F`: in data set [1], the clearance stood at 58 mL/min/kg. The compound also returned an MRT in data set [2] of 54 min. For the same compound, the bioavailability in data set [3] came out at 35%. Also, the IC50 in data set [4], in data set [5], in data set [6] and in data set [7] was over 10 µM throughout. Besides, in data set [8], the chromatographic logD amounted to 4.6.

Values taken from ChEMBL document CHEMBL4152379, “Discovery of Pyrrolidine Sulfonamides as Selective and Orally Bioavailable Antagonists of Transient Receptor Potential Vanilloid-4 (TRPV4)” (J Med Chem, 2018).
